Results: ChEMBL document CHEMBL1150133, “New saponins from the starfish Certonardoa semiregularis” (J Nat Prod, 2002)
In brackets after ≈: the same amount, converted by molar mass.

Assays:
Human alphaherpesvirus 1 = test: Antiviral activity against HSV1 F infected in african green monkey Vero cells assessed as inhibition of virus-induced cytopathic effect after 3 days by MTT assay; type: functional, organism-based; settings: Human alphaherpesvirus 1, F, 72 h
Method in brief: (§1)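 Confluent Vero cells were infected at 100 CCID50 per well, or mock-infected, with 1 h adsorption at 37 °C. Compound in DMEM/2% FBS was added in duplicate per concentration, followed by 3 days at 37 °C. Viability was read by MTT, and EC50 for CPE inhibition and CC50 for cytocidal effect were calculated.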

[1] = Cytotoxicity against african green monkey Vero cells after 3 days by MTT assay; type: cell-based; settings: chlorocebus sabaeus; method in brief: as §1
[2] = tested on: Human immunodeficiency virus 2; test: Antiviral activity against HIV2 ROD infected in human MT4 cells assessed as inhibition of virus-induced cytopathic effect after 5 days by MTT assay; type: functional, organism-based; settings: Human immunodeficiency virus 2, ROD, MT4, 120 h
Method in brief: (§2)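 MT-4 cells (RPMI 1640/10% FBS), HIV-infected or mock-infected, were plated with 2× concentrated test samples and kept 5 days at 37 °C. Cells were inspected microscopically, then MTT was added for 1 h, dissolved in acidified 2-propanol, and read at 540 nm (690 nm reference). EC50 (50% protection) came from infected wells and CC50 (50% viability loss) from mock-infected wells.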

Human alphaherpesvirus 2 = test: Antiviral activity against HSV2 MS infected in african green monkey Vero cells assessed as inhibition of virus-induced cytopathic effect after 3 days by MTT assay; type: functional, organism-based; settings: Human alphaherpesvirus 2, MS, 72 h; method in brief: as §1
[3] = Cytotoxicity against human MT4 cells after 5 days by MTT assay; type: cell-based; method in brief: as §2
[4] = tested on: Vesicular stomatitis Indiana virus; test: Antiviral activity against Vesicular stomatitis Indiana virus infected in human HeLa assessed as inhibition of virus-induced cytopathic effect after 2 days by MTT assay; type: functional, organism-based; settings: 48 h
Method in brief: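 CPE-inhibition assay with VSV strain Indiana (stock grown in HeLa cells) on confluent HeLa cells (DMEM/5% FBS, gentamycin) in 96-well plates. Infection at 100 CCID50 per well with 30 min adsorption at 37 °C, then the compound in DMEM/2% FBS, duplicate wells per concentration, 2 days at 37 °C. Viability read by MTT; EC50 is the concentration giving 50% protection. Mock-infected wells gave CC50.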

Coxsackievirus B3 = test: Antiviral activity against Coxsackievirus B3 Nancy infected in human HeLa assessed as inhibition of virus-induced cytopathic effect after 2 days by MTT assay; type: functional, organism-based; settings: Enterovirus B, 48 h
Method in brief: (§3)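 In HeLa cells, virus-induced CPE inhibition was run with infected or mock-infected wells, 30 min virus adsorption, and compound in DMEM/2% FBS in duplicate per concentration. After 2 days at 37 °C, MTT read-out gave EC50 from infected wells and CC50 from mock-infected wells.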

[5] = tested on: Encephalomyocarditis virus; test: Antiviral activity against Encephalomyocarditis virus EMC infected in human HeLa assessed as inhibition of virus-induced cytopathic effect after 2 days by MTT assay; type: functional, organism-based; settings: Cardiovirus A, 48 h; method in brief: as §3
[6] = Cytotoxicity against human HeLa cells after 2 days by MTT assay; type: cell-based; method in brief: as §3
[7] = tested on: Human immunodeficiency virus 1; test: Antiviral activity against HIV1 3B infected in human MT4 cells assessed as inhibition of virus-induced cytopathic effect after 5 days by MTT assay; type: functional, organism-based; settings: Human immunodeficiency virus 1, 3B, MT4, 120 h; method in brief: as §2

| Structure (SMILES) | EC50 (Human alphaherpesvirus 1) [µg/mL] | CC50 at 72 h [1] [µg/mL] | EC50 [2] [µg/mL] | EC50 (Human alphaherpesvirus 2) [µg/mL] | CC50 at 120 h [3] [µg/mL] | EC50 [4] [µg/mL] | EC50 (Coxsackievirus B3) [µg/mL] | EC50 [5] [µg/mL] | CC50 at 48 h [6] [µg/mL] | EC50 [7] [µg/mL] |
| --- | --- | --- | --- | --- | --- | --- | --- | --- | --- | --- |
| CO[C@@H]1CO[C@@H](OCC[C@@H](CC[C@@H](C)[C@H]2[C@@H](O)[C@@H](O)[C@@H]3[C@]2(C)CC[C@@H]2[C@@]4(C)CC[C@H](O)[C@H](O)[C@@H]4[C@@H](OS(=O)(=O)[O-])C[C@]23O)C(C)C)[C@H](O)[C@H]1O.[Na+] [CERTONARDOSIDE J] | 81.1 | > 100 | > 67.4 | 82.3 | 67.4 | > 58.8 | > 58.8 | > 58.8 | 58.8 | > 67.4 |
| CO[C@H]1[C@H](O[C@H]2[C@H](OC[C@@H](C)[C@H](C)/C=C/[C@@H](C)[C@H]3C[C@@H](O)[C@@H]4[C@]3(C)CC[C@@H]3[C@@]5(C)CC[C@H](O)[C@H](O)[C@@H]5[C@@H](O)C[C@]34O)OC[C@@H](O)[C@@H]2OS(=O)(=O)[O-])OC[C@@H](O)[C@@H]1O.[Na+] [CERTONARDOSIDE D] | > 79.9 | 79.9 | > 100 | > 79.9 | > 100 | > 100 | > 100 | > 100 | > 100 | > 100 |
| C=C(CC[C@@H](C)[C@H]1C[C@@H](O)[C@@H]2[C@]1(C)CC[C@@H]1[C@@]3(C)CC[C@H](O)[C@H](O)[C@@H]3[C@@H](O)C[C@]12O)C(C)CO[C@@H]1OC[C@@H](O)[C@H](O)[C@H]1O[C@@H]1OC[C@@H](O)[C@H](O)[C@H]1OC (some centres undefined) [ACODONTASTEROSIDE G] | 86.1 (≈ 113 µM) | > 100 | > 42.5 | 94.5 (≈ 125 µM) | 42.5 (≈ 56 µM) | > 51.5 | > 51.5 | > 51.5 | 51.5 (≈ 67.9 µM) | > 42.5 |
| CO[C@H]1[C@H](O[C@H]2[C@H](O[C@@H](CC[C@@H](C)[C@H]3C[C@@H](O)[C@H]4[C@@H]5C[C@H](O)[C@H]6[C@@H](O)[C@@H](O)CC[C@]6(C)[C@H]5CC[C@@]43C)C(C)C)O[C@H](CO)[C@@H]2O)OC[C@@H](OC)[C@@H]1O [CERTONARDOSIDE I] | > 100 | > 100 | > 42.5 | > 100 | 42.5 (≈ 57.1 µM) | > 59.9 | > 59.9 | > 59.9 | 59.9 (≈ 80.4 µM) | > 42.5 |
| Cc1cn([C@H]2C[C@H](N=[N+]=[N-])[C@@H](CO)O2)c(=O)[nH]c1=O [ZIDOVUDINE] |  |  | 0.007 (≈ 0.0262 µM) |  | 1.9 (≈ 7.11 µM) |  |  |  |  | 0.001 (≈ 0.00374 µM) |
| C=C(CC[C@@H](C)[C@H]1C[C@@H](O)[C@@H]2[C@]1(C)CC[C@@H]1[C@@]3(C)CC[C@H](O)C[C@@H]3[C@@H](O)C[C@]12O)C(C)CO[C@@H]1OC[C@@H](O)[C@H](OS(=O)(=O)[O-])[C@H]1O[C@@H]1OC[C@@H](O)[C@H](O)[C@H]1OC.[Na+] (some centres undefined) [CERTONARDOSIDE C] | > 97.5 | 97.5 | > 1.4 | > 97.5 | 1.4 | > 100 | > 100 | > 100 | > 100 | > 1.4 |
| Nc1ccn([C@H]2CC[C@@H](CO)O2)c(=O)n1 [ZALCITABINE] |  |  | 0.1 (≈ 0.473 µM) |  | 11 (≈ 52.1 µM) |  |  |  |  | 0.1 (≈ 0.473 µM) |
| CO[C@@H]1CO[C@@H](OCC[C@@H](CC[C@@H](C)[C@H]2[C@@H](O)[C@@H](O)[C@H]3[C@@H]4C[C@H](OS(=O)(=O)[O-])[C@H]5[C@@H](O)[C@@H](O)CC[C@]5(C)[C@H]4CC[C@]23C)C(C)C)[C@H](O)[C@H]1O.[Na+] [CERTONARDOSIDE K] | 97.8 | > 100 | > 100 | 82.1 | > 100 | > 57.9 | > 57.9 | > 57.9 | 57.9 | > 100 |
| O=c1[nH]cnc2c1ncn2[C@H]1CC[C@@H](CO)O1 [DIDANOSINE] |  |  | 11 (≈ 46.6 µM) |  | > 100 |  |  |  |  | 2.1 (≈ 8.89 µM) |
| Nc1nc2c(ncn2COCCO)c(=O)[nH]1 [ACYCLOVIR] | 0.8 (≈ 3.55 µM) | > 10 |  | 2.4 (≈ 10.7 µM) |  |  |  |  |  |  |
| NC(=O)c1ncn([C@@H]2O[C@H](CO)[C@@H](O)[C@H]2O)n1 [RIBAVIRIN] |  |  |  |  |  | 13.7 (≈ 56.1 µM) | 236 (≈ 968 µM) | 27.2 (≈ 111 µM) | 300 (≈ 1230 µM) |  |
| CO[C@H]1[C@H](O[C@H]2[C@H](O[C@@H](CC[C@@H](C)[C@H]3C[C@@H](O)[C@@H]4[C@]3(C)CC[C@@H]3[C@@]5(C)CC[C@H](O)[C@H](O)[C@@H]5[C@@H](O)C[C@]34O)C(C)C)O[C@H](CO)[C@@H]2O)OC[C@@H](OC)[C@@H]1O [CERTONARDOSIDE F] | > 100 | > 100 | > 39.7 | > 100 | 39.7 (≈ 52.2 µM) | > 64.8 | > 64.8 | > 64.8 | 64.8 (≈ 85.2 µM) | > 39.7 |
| Nc1ccn([C@@H]2O[C@H](CO)[C@@H](O)[C@@H]2O)c(=O)n1 [CYTARABINE] | 1.6 (≈ 6.58 µM) | 4.8 (≈ 19.7 µM) |  | 3 (≈ 12.3 µM) |  |  |  |  |  |  |
| CO[C@H]1[C@H](O[C@H]2[C@H](O[C@@H](CC[C@@H](C)[C@H]3C[C@@H](O)[C@@H]4[C@]3(C)CC[C@@H]3[C@@]5(C)CC[C@H](O)[C@H](O)[C@@H]5[C@@H](OS(=O)(=O)[O-])C[C@]34O)C(C)C)O[C@H](CO)[C@@H]2O)OC[C@@H](OC)[C@@H]1O.[Na+] [CERTONARDOSIDE G] | > 100 | > 100 | > 100 | > 100 | > 100 | > 100 | > 100 | > 100 | > 100 | > 100 |
| C=C(CC[C@@H](C)[C@H]1C[C@@H](O)[C@@H]2[C@]1(C)CC[C@@H]1[C@@]3(C)CC[C@H](O)[C@H](O)[C@@H]3[C@@H](O)C[C@]12O)C(C)CO[C@@H]1OC[C@@H](O)[C@H](OS(=O)(=O)[O-])[C@H]1O[C@@H]1OC[C@@H](O)[C@H](O)[C@H]1OC.[Na+] (some centres undefined) [CERTONARDOSIDE A] | > 100 | > 100 | > 6.8 | > 100 | 6.8 | > 100 | > 100 | > 100 | > 100 | > 6.8 |
